From ChEMBL document CHEMBL3352550, “Discovery and optimization of 4,5-diarylisoxazoles as potent dual inhibitors of pyruvate dehydrogenase kinase and heat shock protein 90” (J Med Chem, 2014)
Activity calls are given as the source filed them. The rule behind the calls is not given here.

How the values were obtained:
[1] = target: T1, Heat shock protein HSP90 (Homo sapiens, UniProt P07900+P08238); test: Inhibition of HSP90 in human NCI-H1299 cells assessed as reduction in AKT protein levels at 10 uM incubated for 12 hrs by immunoblotting method; format: cell-based
Summary of the method: (§1)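 NCI-H1299 cells were treated for 12 h and lysed in RIPA buffer with protease inhibitors. Equal protein was loaded per lane, run on a gel and transferred to nitrocellulose. Membranes were blocked in TBST with 3% BSA for 1 h at room temperature, then probed with primary antibody for 2 h and secondary antibody for 1 h, both at room temperature. Bands were detected by ECL.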

[2] = target: T1, Heat shock protein HSP90; test: Inhibition of HSP90 in human NCI-H1299 cells assessed as reduction in c-MET protein levels at 10 uM incubated for 12 hrs by immunoblotting method; format: cell-based; summary of the method: as §1
[3] = target: T2, [Pyruvate dehydrogenase (acetyl-transferring)] kinase isozyme 1, mitochondrial (Homo sapiens, UniProt Q15118); conditions: NCI-H1299, 10 uM
T2 sequence (Q15118 whole entry): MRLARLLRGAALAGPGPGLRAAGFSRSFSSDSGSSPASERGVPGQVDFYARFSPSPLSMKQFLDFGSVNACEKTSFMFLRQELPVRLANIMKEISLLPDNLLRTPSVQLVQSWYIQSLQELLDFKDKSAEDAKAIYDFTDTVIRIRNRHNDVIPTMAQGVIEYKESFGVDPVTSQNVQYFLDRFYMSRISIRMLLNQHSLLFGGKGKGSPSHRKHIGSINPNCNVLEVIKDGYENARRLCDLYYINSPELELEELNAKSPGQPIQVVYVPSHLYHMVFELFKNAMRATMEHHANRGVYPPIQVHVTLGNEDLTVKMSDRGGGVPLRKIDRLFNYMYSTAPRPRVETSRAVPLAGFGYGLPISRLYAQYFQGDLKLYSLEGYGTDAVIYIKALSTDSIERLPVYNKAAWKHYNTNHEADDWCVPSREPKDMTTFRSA

[4] = system: NCI-H1299; test: Increase in ROS production in human NCI-H1299 cells at incubated for 12 hrs by DCFH-DA staining based fluorescence assay; format: functional, cell-based
Summary of the method: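 Cells loaded with 5 µmol/L DCFH-DA in fresh medium for 30 min after compound treatment, washed with PBS, and intracellular ROS read as fluorescence intensity by flow cytometry.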

[5] = system: NCI-H1299; test: Antiproliferative activity against human NCI-H1299 cells after 72 hrs by CCK8 assay; format: functional, cell-based
Summary of the method: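 NCI-H1299 cells seeded at 3000 per well; test compound at a range of concentrations added the next day, vehicle DMSO as control; proliferation read by CCK8 kit after 72 h; IC50 derived from dose–response.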

[6] = target: [Pyruvate dehydrogenase (acetyl-transferring)] kinase isozyme 4, mitochondrial (Homo sapiens, UniProt Q16654); test: Inhibition of recombinant PDHK4 (unknown origin) expressed in Escherichia coli incubated for 1 hr by ELISA
Chain of [Pyruvate dehydrogenase (acetyl-transferring)] kinase isozyme 4, mitochondrial (Q16654 whole entry): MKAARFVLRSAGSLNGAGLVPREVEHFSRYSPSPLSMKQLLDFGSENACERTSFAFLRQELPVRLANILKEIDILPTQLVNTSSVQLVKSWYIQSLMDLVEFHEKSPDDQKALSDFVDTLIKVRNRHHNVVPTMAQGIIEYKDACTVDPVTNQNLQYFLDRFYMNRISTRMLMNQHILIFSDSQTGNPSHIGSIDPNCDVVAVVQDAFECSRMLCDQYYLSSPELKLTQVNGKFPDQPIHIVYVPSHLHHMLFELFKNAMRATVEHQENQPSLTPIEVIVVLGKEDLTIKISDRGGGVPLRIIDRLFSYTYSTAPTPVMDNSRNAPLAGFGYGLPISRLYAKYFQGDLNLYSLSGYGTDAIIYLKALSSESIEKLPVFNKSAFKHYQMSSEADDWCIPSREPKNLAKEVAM

[7] = system: NCI-H1299; test: Reduction in extracellular acidification rate in human NCI-H1299 cells at 10 uM incubated for 12 hrs; format: functional, cell-based
Summary of the method: (§2)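 Cells pre-treated with varying concentrations of compound for 12 h, then oxygen consumption rate and extracellular acidification rate measured on an XF96 extracellular flux analyzer; ECAR/OCR ratio calculated from these readings.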

[8] = Apparent permeability from basolateral to apical side in human Caco2 cells; conditions: Caco-2
[9] = target: [Pyruvate dehydrogenase (acetyl-transferring)] kinase isozyme 2, mitochondrial (Homo sapiens, UniProt Q15119); test: Inhibition of recombinant PDHK2 (unknown origin) expressed in Escherichia coli incubated for 1 hr by ELISA
[10] = Efflux ratio in human Caco2 cells; conditions: Caco-2
[11] = system: NCI-H1299; test: Reduction in oxygen consumption rate in human NCI-H1299 cells at 10 uM incubated for 12 hrs; format: functional, cell-based; summary of the method: as §2
[12] = target: T1, Heat shock protein HSP90; test: Inhibition of HSP90 in human NCI-H1299 cells assessed as reduction in HER2 protein levels at 10 uM incubated for 12 hrs by immunoblotting method; format: cell-based; summary of the method: as §1
[13] = target: T2, [Pyruvate dehydrogenase (acetyl-transferring)] kinase isozyme 1, mitochondrial; test: Inhibition of recombinant PDHK1 (unknown origin) expressed in Escherichia coli at 10 uM incubated for 1 hr by ELISA
Summary of the method: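 Recombinant His6-SUMO-PDHK1 was expressed in E. coli and purified on nickel resin. It was used at 0.25 µg/well on immobilized PDHA1 substrate (0.5 µg/well) with 10 µM ATP in 50 mM HEPES, 10 mM MgCl2 and 1 mM EGTA. Compounds were screened at 10 µM and percent inhibition was recorded. Detection used anti-p-PDHA1(S293) for 1 h and HRP secondary antibody for 1 h, then o-phenylenediamine, read at OD490.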

[14] = Apparent permeability from apical to basolateral side in human Caco2 cells; conditions: Caco-2
[15] = target: T2, [Pyruvate dehydrogenase (acetyl-transferring)] kinase isozyme 1, mitochondrial; test: Inhibition of recombinant PDHK1 (unknown origin) expressed in Escherichia coli incubated for 1 hr by ELISA
[16] = system: NCI-H1299; test: Increase in oxygen consumption rate/extracellular acidification rate ratio in human NCI-H1299 cells at 10 uM incubated for 12 hrs; format: functional, cell-based
[17] = target: T1, Heat shock protein HSP90; test: Inhibition of HSP90 in human NCI-H1299 cells assessed as increase in HSP70 protein levels at 10 uM incubated for 12 hrs by immunoblotting method; format: cell-based; summary of the method: as §1
[18] = target: [Pyruvate dehydrogenase (acetyl-transferring)] kinase isozyme 3, mitochondrial (Homo sapiens, UniProt Q15120); test: Inhibition of recombinant PDHK3 (unknown origin) expressed in Escherichia coli incubated for 1 hr by ELISA
Chain of [Pyruvate dehydrogenase (acetyl-transferring)] kinase isozyme 3, mitochondrial (Q15120 whole entry): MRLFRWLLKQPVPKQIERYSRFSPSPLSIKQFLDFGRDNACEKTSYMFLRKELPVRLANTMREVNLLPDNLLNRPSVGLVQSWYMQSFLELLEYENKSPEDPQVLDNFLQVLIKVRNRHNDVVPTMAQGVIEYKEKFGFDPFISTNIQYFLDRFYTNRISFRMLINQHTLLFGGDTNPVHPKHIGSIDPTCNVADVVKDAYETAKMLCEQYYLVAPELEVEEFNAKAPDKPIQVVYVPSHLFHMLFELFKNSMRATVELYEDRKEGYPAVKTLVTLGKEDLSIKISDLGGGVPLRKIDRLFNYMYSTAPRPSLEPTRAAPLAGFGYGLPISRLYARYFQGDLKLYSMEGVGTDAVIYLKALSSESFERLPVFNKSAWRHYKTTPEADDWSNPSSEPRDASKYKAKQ

[19] = target: T1, Heat shock protein HSP90; test: Inhibition of geldanamycin-BODIPY binding to full-length HSP90 (unknown origin) by fluorescence polarization based competition assay; format: protein assay
Summary of the method: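 Fluorescence polarization competition using full-length HSP90 and geldanamycin-BODIPY as probe.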

- inhibition [1]: Active
- inhibition [2]: Active
- inhibition [3]: Active
- IC50 ([5]; NCI-H1299, 72 h): 9210 nM
- IC50 [6]: 1740 nM
- Papp B→A [8]: 15.5 ×10⁻⁶ cm/s
- IC50 [9]: 1130 nM
- efflux ratio [10]: 1.38
- inhibition [12]: Active
- inhibition [13]: > 50%
- Papp A→B [14]: 11.2 ×10⁻⁶ cm/s
- IC50 [15]: 604 nM
- inhibition [17]: Active
- IC50 [18]: 5340 nM
- IC50 [19]: 512 nM
SMILES: COc1ccccc1N1CCN(C(=O)/C=C/c2noc(-c3cc(Cl)c(O)cc3O)c2-c2ccc(O)cc2)CC1
- Activity [4]: Active
- inhibition [5]: Dose-dependent effect
- inhibition [7]: Active
- inhibition [11]: Active
- Activity [16]: Active
